According to ChEMBL document CHEMBL1144710, “epigenetic multiple ligands: mixed histone/protein methyltransferase, acetyltransferase, and class III deacetylase (sirtuin) inhibitors” (J Med Chem, 2008):
The source made the active and inactive calls.

How the values were obtained:
RmtA = RmtA (Emericella nidulans, UniProt Q5VLE3); assay: Inhibition of Aspergillus nidulans RmtA
Procedure, shortened: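 Enzyme was GST-RmtA fusion expressed in E. coli BL21 and glutathione-affinity purified (500 ng), preincubated with compound for 15 min at room temperature. Then 20 µg chicken erythrocyte core histones and 0.55 µCi [3H]AdoMet were added, 30 min at 30 °C. Stopped with 25% TCA, filtered, counted by liquid scintillation.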

U-937 [1] = assay: Inhibition of histone H4R3 methylation in human U937 cells at 50 uM after 24 hrs; assay type: functional, cell-based
Procedure, shortened: (§1)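 U937 cells treated at 50 µM for 24 h. Histones extracted with Triton buffer, then 0.2 M HCl overnight at 4 °C. 3–10 µg run on 15% SDS-PAGE and immunoblotted with anti-monomethyl-H3K4, monomethyl-H4R3 or dimethyl-H3R17 (1:500, overnight 4 °C), ECL detection. Loading controls: total H4 (H3K4), Ponceau Red (Arg marks).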

U-937 [2] = assay: Inhibition of histone H3R17 methylation in human U937 cells at 50 uM after 24 hrs; assay type: functional, cell-based; procedure, shortened: as §1
U-937 [3] = assay: Inhibition of histone H3K4 methylation in human U937 cells at 50 uM after 24 hrs; assay type: functional, cell-based; procedure, shortened: as §1
[4] = biological target: Protein arginine N-methyltransferase 1 (Homo sapiens) (UniProt Q99873); assay: Inhibition of human recombinant PRMT1 assessed as nuclear ribonucleoprotein Npl3p methylation at 100 uM
Procedure, shortened: (§2)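 Recombinant enzymes (0.2 µg) with substrate (0.5 µg: Npl3p for PRMT1, PABP1 for CARM1, histone H3 for SET7), 0.5 µM [3H]AdoMet and 100 µM compound in PBS pH 7.4 with 3.3% v/v DMSO, 90 min at 30 °C. Products separated by 10% SDS-PAGE, transferred to PVDF, detected by fluorography on film overnight.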

[5] = biological target: T1, Histone-lysine N-methyltransferase SETD7 (Homo sapiens) (UniProt Q8WTS6); assay: Inhibition of human recombinant SET7 assessed as histone H3 protein methylation at 100 uM; procedure, shortened: as §2
T1 sequence (whole entry): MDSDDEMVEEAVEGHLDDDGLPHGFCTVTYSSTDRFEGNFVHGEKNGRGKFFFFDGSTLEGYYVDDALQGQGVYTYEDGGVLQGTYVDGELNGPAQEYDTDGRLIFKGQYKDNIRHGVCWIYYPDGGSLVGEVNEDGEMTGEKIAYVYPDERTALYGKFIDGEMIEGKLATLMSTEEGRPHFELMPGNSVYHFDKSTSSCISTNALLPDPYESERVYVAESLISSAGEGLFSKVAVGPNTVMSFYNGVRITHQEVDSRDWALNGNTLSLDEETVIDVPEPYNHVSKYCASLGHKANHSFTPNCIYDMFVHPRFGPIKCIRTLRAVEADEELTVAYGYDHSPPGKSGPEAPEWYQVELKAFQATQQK

[6] = biological target: T2, Histone-arginine methyltransferase CARM1 (Homo sapiens) (UniProt Q86X55); assay: Inhibition of human recombinant CARM1 assessed as poly(A) binding protein 1 methylation at 100 uM; procedure, shortened: as §2
T2 sequence (whole entry): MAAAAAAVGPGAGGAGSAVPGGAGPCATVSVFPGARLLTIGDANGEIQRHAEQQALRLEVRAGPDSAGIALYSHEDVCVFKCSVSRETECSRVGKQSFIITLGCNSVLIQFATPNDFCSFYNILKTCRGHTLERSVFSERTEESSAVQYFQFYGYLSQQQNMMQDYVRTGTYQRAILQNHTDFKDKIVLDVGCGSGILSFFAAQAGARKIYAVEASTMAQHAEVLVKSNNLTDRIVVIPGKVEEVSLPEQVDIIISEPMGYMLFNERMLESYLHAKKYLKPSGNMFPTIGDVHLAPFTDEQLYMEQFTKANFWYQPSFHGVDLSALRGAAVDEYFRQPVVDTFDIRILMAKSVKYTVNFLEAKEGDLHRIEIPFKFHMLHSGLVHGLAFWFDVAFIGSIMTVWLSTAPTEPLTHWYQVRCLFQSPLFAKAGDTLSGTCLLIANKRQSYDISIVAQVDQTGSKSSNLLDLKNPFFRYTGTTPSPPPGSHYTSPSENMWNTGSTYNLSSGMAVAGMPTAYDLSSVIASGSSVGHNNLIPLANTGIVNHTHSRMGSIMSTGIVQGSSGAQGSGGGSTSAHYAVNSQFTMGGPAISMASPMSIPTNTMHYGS

RmtA, sequence (Q5VLE3 whole entry, the tested form may be a part): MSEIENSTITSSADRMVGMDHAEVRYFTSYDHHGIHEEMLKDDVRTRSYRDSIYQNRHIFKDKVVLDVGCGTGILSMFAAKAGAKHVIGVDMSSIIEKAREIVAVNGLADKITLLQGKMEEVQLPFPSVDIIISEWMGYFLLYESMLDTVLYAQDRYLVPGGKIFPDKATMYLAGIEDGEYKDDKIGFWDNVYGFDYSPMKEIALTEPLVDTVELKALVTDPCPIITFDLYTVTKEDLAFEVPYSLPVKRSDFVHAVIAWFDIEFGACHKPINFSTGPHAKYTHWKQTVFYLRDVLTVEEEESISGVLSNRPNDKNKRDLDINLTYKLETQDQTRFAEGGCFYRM
Protein arginine N-methyltransferase 1 (Homo sapiens), sequence (Q99873 whole entry, looked up): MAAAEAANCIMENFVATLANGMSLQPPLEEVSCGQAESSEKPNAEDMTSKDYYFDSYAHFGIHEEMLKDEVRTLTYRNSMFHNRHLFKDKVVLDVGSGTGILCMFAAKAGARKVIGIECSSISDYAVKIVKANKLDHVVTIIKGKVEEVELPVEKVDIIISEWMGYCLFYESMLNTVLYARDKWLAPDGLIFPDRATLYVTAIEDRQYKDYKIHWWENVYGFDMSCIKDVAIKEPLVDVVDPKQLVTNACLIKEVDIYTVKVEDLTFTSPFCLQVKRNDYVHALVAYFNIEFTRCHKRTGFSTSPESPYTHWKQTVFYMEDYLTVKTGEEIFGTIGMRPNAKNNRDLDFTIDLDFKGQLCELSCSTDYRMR

SMILES | IC50 (RmtA) [µM] | Activity [4] | Activity [5] | Activity [6] | Activity (U-937 [1]) | Activity (U-937 [2]) | Activity (U-937 [3])
O=C(NCCNC(=O)c1cc(Br)c(O)c(Br)c1)c1cc(Br)c(O)c(Br)c1 | 89.7 |  |  |  | Active | Active | 
O=C(/C=C/c1c(O)cc(Br)cc1Br)/C=C/c1c(O)cc(Br)cc1Br | 238 | Active | inactive |  | Active | Active | Active
O=C(/C=C/c1c(Br)cc(O)cc1Br)/C=C/c1c(Br)cc(O)cc1Br | 215 | Active | inactive |  | Active | Active | Active
O=C(NCCCCNC(=O)c1cc(Br)c(O)c(Br)c1)c1cc(Br)c(O)c(Br)c1 | 616 |  |  |  | Active | Active | 
O=C(Nc1ccc(NC(=O)c2cc(Br)c(O)c(Br)c2)cc1)c1cc(Br)c(O)c(Br)c1 | 122 | Active | Active | Active | Active | Active | 
O=C(CCCC(=O)Nc1cc(Br)c(O)c(Br)c1)Nc1cc(Br)c(O)c(Br)c1 | 173 |  |  |  | Active | Active | 
O=C(Nc1cc(Br)c(O)c(Br)c1)C(=O)Nc1cc(Br)c(O)c(Br)c1 | 32.6 |  |  |  | Active | Active | 
CN1C/C(=C\c2ccc(O)c(Br)c2)C(=O)/C(=C/c2ccc(O)c(Br)c2)C1 | 162 |  |  |  | Active | Active | Active
O=C1/C(=C/c2ccc(O)c(Br)c2)Cc2ccccc2/C1=C\c1ccc(O)c(Br)c1 | 92 | inactive | inactive | Active | Active | Active | Active
O=C(CCC(=O)Nc1cc(Br)c(O)c(Br)c1)Nc1cc(Br)c(O)c(Br)c1 | 156 |  |  |  | Active | Active | 
O=C(NCCCNC(=O)c1cc(Br)c(O)c(Br)c1)c1cc(Br)c(O)c(Br)c1 | 75.4 |  |  |  | Active | Active | 
CN1C2CCC1/C(=C\c1cc(Br)c(O)c(Br)c1)C(=O)/C2=C/c1cc(Br)c(O)c(Br)c1 | 84 |  |  |  | Active | Active | Active
O=C(/C=C/c1ccc(O)c(F)c1)/C=C/c1ccc(O)c(F)c1 | 169 |  |  |  | Active | Active | Active
O=C(CC(=O)Nc1cc(Br)c(O)c(Br)c1)Nc1cc(Br)c(O)c(Br)c1 | 102 |  |  |  | Active | Active | 
O=C1/C(=C/c2ccc(O)c(Br)c2)CCC/C1=C\c1ccc(O)c(Br)c1 | 90 | inactive | inactive | Active | Active | Active | Active
Cc1cc(/C=C/C(=O)/C=C/c2cc(C)c(O)c(C)c2)cc(C)c1O | 206 |  |  |  | Active | Active | Active
O=C(/C=C/c1ccc(O)c(C(=O)O)c1)/C=C/c1ccc(O)c(C(=O)O)c1 | 55 |  |  |  | Active | Active | Active
O=C(/C=C/c1ccc(O)c([N+](=O)[O-])c1)/C=C/c1ccc(O)c([N+](=O)[O-])c1 | 249 |  |  |  | Active | Active | Active
O=C1/C(=C/c2ccc(O)c(Br)c2)COC/C1=C\c1ccc(O)c(Br)c1 | 132 | inactive | inactive | Active | Active | Active | Active

Now from value to compound, other results behind:

IC50 (RmtA) [µM] | Activity [4] | Activity [5] | Activity [6] | SMILES | Activity (U-937 [1]) | Activity (U-937 [2]) | Activity (U-937 [3])
190 |  |  |  | O=C(/C=C/c1ccc(O)c(Br)c1)c1ccccc1 | Active | Active | Active
123 |  |  |  | CN1C/C(=C\c2ccc(O)c(Br)c2)C(=O)/C(=C/c2cc(Br)c(O)c(Br)c2)C1 | Active | Active | Active
156 |  |  |  | CC(C)(C(=O)/C=C/c1cc(Br)c(O)c(Br)c1)C(=O)/C=C/c1cc(Br)c(O)c(Br)c1 | Active | Active | 
59 | inactive | inactive | Active | O=C(/C=C/c1ccc(O)c(Br)c1)c1cccc(C(=O)/C=C/c2ccc(O)c(Br)c2)c1 | Active | Active | Active
210 |  |  |  | O=C1/C(=C/c2cc(Br)c(O)c(Br)c2)CN(Cc2ccccc2)C/C1=C\c1cc(Br)c(O)c(Br)c1 | Active | Active | Active
114 |  |  |  | O=C(/C=C/c1ccc(O)cc1Br)/C=C/c1ccc(O)cc1Br | Active | Active | Active
109 | inactive | inactive | Active | O=C(/C=C/c1ccc(O)c(Br)c1)CC(=O)/C=C/c1ccc(O)c(Br)c1 | Active | Active | 
47 | inactive | inactive | Active | O=C(/C=C/c1ccc(O)c(Br)c1)c1ccc(C(=O)/C=C/c2ccc(O)c(Br)c2)cc1 | Active | Active | 
37 |  |  |  | O=C1/C(=C/c2cc(Br)c(O)c(Br)c2)Cc2ccccc2/C1=C\c1cc(Br)c(O)c(Br)c1 | Active | Active | Active
115 |  |  |  | O=C(/C=C/c1cc(Br)c(O)c(Br)c1)c1ccccc1 | Active | Active | Active
